# Assay results taken from ChEMBL document CHEMBL1150062, “Phospholipase A2 inhibitors from marine organisms” (J Nat Prod, 1992).
# Active and inactive are the calls of the source. No cut-off for these calls is given here.
# Target: T1, Phospholipase A2 (Apis mellifera) (UniProt B7UUK1)
# T1 sequence (whole entry): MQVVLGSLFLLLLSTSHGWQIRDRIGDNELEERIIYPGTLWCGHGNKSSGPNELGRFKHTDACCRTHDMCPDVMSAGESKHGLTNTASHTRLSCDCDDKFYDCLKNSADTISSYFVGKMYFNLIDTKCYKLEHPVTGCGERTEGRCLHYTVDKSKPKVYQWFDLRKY
# Test: (§1) Inhibition of bee venom PLA2
# Settings: not given
row,Compound,Activity
1,C=C1CCC[C@H]2[C@](C)(CC3=C(O)C(=O)C=C(OC)C3=O)[C@@H](C)CC[C@]12C,inactive

# Target: T2, Phospholipase A2 (Apis mellifera, UniProt B7UUK1)
# T2 sequence (B7UUK1 whole entry): T1 sequence (whole entry)
# Test: as §1
# Settings: not given
row,Compound,IC50
1,CC(=O)O[C@H]1C[C@@H]2[C@@]3(C)CCCC(C)(C)[C@@H]3CC[C@@]2(C)[C@@H]2CC=C(C=O)[C@H](C=O)[C@@]12C [SCALARADIAL],70 nM
2,CC1(C)CCC[C@]2(C)[C@H]3C[C@@H](O)[C@]4(C)[C@@H](C=O)C(C=O)=CC[C@H]4[C@]3(C)CC[C@@H]12,200 nM
3,CC1=C(CC/C(C)=C/CCC2=CC[C@H](C3=CC(=O)O[C@H]3O)O[C@H]2O)C(C)(C)CCC1 [MANOALIDE],40 nM
4,CC1=C(CC/C(C)=C/CC/C(C=O)=C\C=C\C2=CC(=O)O[C@H]2O)C(C)(C)CCC1,280 nM
5,CC1=C(CC/C(C)=C/CC/C(C)=C/CCC2=CC(=O)OC2O)C(C)(C)CCC1 (stereo unspecified) [LUFFARIELLOLIDE],230 nM

# Target: T3, Phospholipase A2, membrane associated (Homo sapiens) (UniProt P14555)
# T3 sequence (whole entry): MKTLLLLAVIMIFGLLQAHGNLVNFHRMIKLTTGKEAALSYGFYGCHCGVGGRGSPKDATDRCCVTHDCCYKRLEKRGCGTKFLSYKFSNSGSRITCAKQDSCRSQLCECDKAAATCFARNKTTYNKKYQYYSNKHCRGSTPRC
# Test: Inhibition of human synovial fluid-PLA2
# Settings: concentration not given here
row,Compound,inhibition
1,CC1=C(CC/C(C)=C/CC/C(C)=C/CCC2=CC(=O)OC2O)C(C)(C)CCC1 (stereo unspecified) [LUFFARIELLOLIDE],98%

# Target: T1, Phospholipase A2 (Apis mellifera)
# Test: Inhibition of bee venom PLA2 at 4 uM
# Settings: not given
row,Compound,inhibition
1,CC1(C)CCC[C@]2(C)[C@H]3C[C@@H](O)[C@]4(C)[C@H](C=O)C(C=O)=CC[C@H]4[C@]3(C)CC[C@@H]12,< 70%

# Target: T1, Phospholipase A2 (Apis mellifera)
# Test: Inhibition of bee venom PLA2 assessed as inactivation of enzyme at 2 ug/ml
# Parameters: scale not given: the % may be the effect or the level left
# Settings: not given
row,Compound,Activity
1,C=C([C@@H]1[C@@H](OC(C)=O)O[C@@H]2OC(=O)C[C@@H]21)[C@H]1CC[C@H]2C(C)(C)CCC[C@]12C,66%
2,CCCC(=O)O[C@H]1[C@@H](O)[C@@]23C(CC[C@H]4C(=O)O[C@@H](O[C@H]2O)[C@H]43)[C@@]2(C)CCCC(C)(C)[C@@H]12 (stereo partly specified),44%
3,CCCC(=O)O[C@H]1[C@@H](OC(C)=O)[C@@]23C(CC[C@H]4C(=O)O[C@@H](O[C@H]2O)[C@H]43)[C@@]2(C)CCCC(C)(C)[C@H]12 (stereo partly specified),50%
4,CCCC(=O)O[C@@H]1C[C@H]2C(C)(C)CCC[C@]2(C)C2CC[C@H]3C(=O)O[C@H]4O[C@@H](O)[C@]21[C@H]43 (stereo partly specified),65%
5,CC(=O)O[C@@H]1O[C@H]2OC(=O)[C@H](C)C3=C([C@@]4(C)CCCC(C)(C)C4)C[C@@H](OC(C)=O)[C@@H]1[C@H]32,60%
6,CC1=CC(CC2=CC(=O)OC2O)C(C(C)C)CC1 (stereo unspecified),60%
7,CC1=C[C@H]2Cc3occc3C(C)(C)[C@H]2CC1,inactive
8,CC1=C[C@H]2Cc3ccoc3C(C)(C)[C@H]2CC1,inactive
9,CC1=CC2C[C@]3(O)OC(=O)C=C3C(C)(C)C2CC1 (stereo partly specified),60%
10,C=C1CCCC(C)(C)[C@@H]2CC[C@@](C)([C@H]3[C@H]4CC(=O)O[C@H]4O[C@H]3O)[C@H]12,48%
11,CC1=CC2C[C@]34OC(=O)C[C@]3(O4)C(C)(C)C2CC1 (stereo partly specified),inactive

# Target: T1, Phospholipase A2 (Apis mellifera)
# Test: Inhibition of bee venom PLA2 assessed as inactivation of enzyme at 1.6 ug/ml
# Parameters: scale not given: the % may be the effect or the level left
# Settings: not given
# In short: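 ³H-dipalmitoyl phosphatidylcholine (1.36 mM, Triton X-100 mixed micelles) in 10 mM HEPES, 1 mM CaCl2, pH 7.4. Bee venom PLA2 (100 units/ml) preincubated 1 h at 41° with compound from 10 mg/ml stock, then added to substrate for 15 sec at 41°. Acid-quenched, released palmitic acid extracted and scintillation counted, corrected for background and extraction efficiency. % inactivation vs vehicle, triplicate mean.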
row,Compound,Activity
1,Oc1cc(Cc2c(O)c(Br)c(O)c(Cc3cc(O)c(O)c(Br)c3Br)c2O)c(Br)c(Br)c1O,96%
2,Oc1cc(Cc2c(O)cc(O)c(Br)c2O)c(Br)c(Br)c1O,96%
